Source: ChEMBL document CHEMBL5724801, “EUbOPEN Chemogenomics Library - Multiplex” (2024)
Several values for one entry are separate records, joined by “and”; a condition that tells them apart may be missing. Equal entries are not always repeated.

System: Fibroblast
Experiment: Multiplex assay against human fibroblast
Format: toxicity, cell-based
Summary of the method: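 On a CQ1 microscope at 37°C and 5% CO2, live cells were imaged after compound addition. They had been stained at seeding with Hoechst33342, BioTracker Green Microtubule Cytoskeleton Dye, MitoTracker Red and Annexin V Alexa Fluor 680. CellPathfinder machine-learning gating assigned cells to Hoechst high-intensity objects or normal cells, normal cells to healthy, pyknosed or fragmented nuclei, and pyknosed cells to mitotic or apoptotic. Tubulin, mitochondrial-mass and membrane-permeability phenotypes are per cents of healthy-nucleus cells.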

[1] = 12 h, 1 µM, compound concentration 1 uM
[2] = 12 h, 10 µM, compound concentration 10 uM
[3] = 24 h, 1 µM, compound concentration 1 uM
[4] = 24 h, 10 µM, compound concentration 10 uM
[5] = 48 h, 1 µM, compound concentration 1 uM
[6] = 48 h, 10 µM, compound concentration 10 uM

`COc1ccc2c(c1OCc1ccccc1)C[C@@H](C(=O)O)N(C(=O)C(c1ccccc1)c1ccccc1)C2` [OLODANRIGAN] was tested, and the “Population Apoptotic (%)” value [1] was 46% and 38%, the “Population Fragmented Nuclei (%)” value [1] was 17% and 21% and the “Population Healthy Nuclei (%)” value [1] was 63% and 50%. For the same molecule, the “Population Hoechst High Intensity Objects (%)” value [1] was 7% and 1%, the “Population Membrane Permeable-Phenotype (%)” value [1] was 1% and 9% and the “Population Mitochondria Different-Phenotype (%)” value [1] was 2% and 5%. The “Population Mitotic Cells (%)” value [1] was 53% and 61%, the “Population Normal (%)” value [1] was 92% and 98% and the “Population Pyknosed Nuclei (%)” value [1] was 19% and 27%. For the same molecule, the “Population Tubulin-Different-Phenotype (%)” value [1] was 29% and 57%, the “Total Cell Count” value [1] was 157 and 154 and the “Population Apoptotic (%)” value [2] was 31% and 34%. For the same molecule, the “Population Fragmented Nuclei (%)” value [2] was 11% and 18%, the “Population Healthy Nuclei (%)” value [2] was 65% and 54% and the “Population Hoechst High Intensity Objects (%)” value [2] was 0% and 5%. The “Population Membrane Permeable-Phenotype (%)” value [2] was 1% and 6%, the “Population Mitochondria Different-Phenotype (%)” value [2] was 7% and the “Population Mitotic Cells (%)” value [2] was 68% and 65%. The “Population Normal (%)” value [2] was 99% and 94%, the “Population Pyknosed Nuclei (%)” value [2] was 23% and 26% and the “Population Tubulin-Different-Phenotype (%)” value [2] was 28% and 46%. For the same molecule, the “Total Cell Count” value [2] was 140 and 162, the “Population Apoptotic (%)” value [3] was 65% and 38% and the “Population Fragmented Nuclei (%)” value [3] was 18% and 21%. The “Population Healthy Nuclei (%)” value [3] was 66% and 53%, the “Population Hoechst High Intensity Objects (%)” value [3] was 6% and 2% and the “Population Membrane Permeable-Phenotype (%)” value [3] was 0% and 9%. For the same molecule, the “Population Mitochondria Different-Phenotype (%)” value [3] was 1% and 7%, the “Population Mitotic Cells (%)” value [3] was 34% and 61% and the “Population Normal (%)” value [3] was 93% and 97%. The “Population Pyknosed Nuclei (%)” value [3] was 15% and 25%, the “Population Tubulin-Different-Phenotype (%)” value [3] was 26% and 46% and the “Total Cell Count” value [3] was 159 and 146. For the same molecule, the “Population Apoptotic (%)” value [4] was 53% and 58%, the “Population Fragmented Nuclei (%)” value [4] was 10% and 17% and the “Population Healthy Nuclei (%)” value [4] was 68% and 62%. For the same molecule, the “Population Hoechst High Intensity Objects (%)” value [4] was 2% and 3%, the “Population Membrane Permeable-Phenotype (%)” value [4] was 1% and 4% and the “Population Mitochondria Different-Phenotype (%)” value [4] was 3% and 4%. The “Population Mitotic Cells (%)” value [4] was 46% and 41%, the “Population Normal (%)” value [4] was 97% and 96% and the “Population Pyknosed Nuclei (%)” value [4] was 21% and 19%. For the same molecule, the “Population Tubulin-Different-Phenotype (%)” value [4] was 21% and 50%, the “Total Cell Count” value [4] was 136 and 153 and the “Population Apoptotic (%)” value [5] was 42% and 41%. For the same molecule, the “Population Fragmented Nuclei (%)” value [5] was 27% and 31%, the “Population Healthy Nuclei (%)” value [5] was 58% and 52% and the “Population Hoechst High Intensity Objects (%)” value [5] was 3% and 1%. The “Population Membrane Permeable-Phenotype (%)” value [5] was 0% and 1%, the “Population Mitochondria Different-Phenotype (%)” value [5] was 2% and 4% and the “Population Mitotic Cells (%)” value [5] was 57% and 58%. The “Population Normal (%)” value [5] was 96% and 98%, the “Population Pyknosed Nuclei (%)” value [5] was 14% and 15% and the “Population Tubulin-Different-Phenotype (%)” value [5] was 20% and 40%. The “Total Cell Count” value [5] was 154 and 156, the “Population Apoptotic (%)” value [6] was 57% and 61% and the “Population Fragmented Nuclei (%)” value [6] was 15% and 29%. The “Population Healthy Nuclei (%)” value [6] was 69% and 58%, the “Population Hoechst High Intensity Objects (%)” value [6] was 5% and 7% and the “Population Membrane Permeable-Phenotype (%)” value [6] was 1% and 3%. For the same molecule, the “Population Mitochondria Different-Phenotype (%)” value [6] was 5%, the “Population Mitotic Cells (%)” value [6] was 42% and 38% and the “Population Normal (%)” value [6] was 94% and 92%. The “Population Pyknosed Nuclei (%)” value [6] was 15% and 12%, the “Population Tubulin-Different-Phenotype (%)” value [6] was 27% and 45% and the “Total Cell Count” value [6] was 146 and 163.
